Assay results of several laboratories.
Compare with care: the assays were run in different laboratories.
Target: Mitogen-activated protein kinase 12 (MAPK12, Homo sapiens, UniProt P53778)
Sequence (P53778 1-367, as in one of the studies): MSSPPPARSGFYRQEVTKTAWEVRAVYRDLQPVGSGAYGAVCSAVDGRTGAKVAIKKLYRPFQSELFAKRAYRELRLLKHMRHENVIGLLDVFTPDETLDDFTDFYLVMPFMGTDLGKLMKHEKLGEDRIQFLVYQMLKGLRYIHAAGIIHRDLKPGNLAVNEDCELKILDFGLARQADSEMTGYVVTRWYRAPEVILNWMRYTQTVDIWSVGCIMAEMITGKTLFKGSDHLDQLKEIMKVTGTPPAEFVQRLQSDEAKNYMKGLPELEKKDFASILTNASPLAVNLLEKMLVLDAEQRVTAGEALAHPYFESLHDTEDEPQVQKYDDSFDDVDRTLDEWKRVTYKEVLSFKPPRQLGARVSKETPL

Cn1cc(-c2cc(F)cc(N3CCn4c(cc5c4CCCC5)C3=O)c2CO)cc(Nc2ccc(N3CCN(C4COC4)CC3)cn2)c1=O  inhibition (enzyme activity, inhibitor; 0.1 µM): 16%
O=c1[nH]c2ccccc2n1C1CCN(Cc2ccc(-c3[nH]c4cc5ncnc5cc4nc3-c3ccccc3)cc2)CC1  remaining signal (cell-free assay; 0.5 µM): 93.1%
Cc1nn(C)cc1-c1nc2c(N3CCN(Cc4ccc(Cl)cc4)CC3)c(Cl)cnc2[nH]1  remaining binding (binding, competition with immobilised ligand; 1 µM): 100%
Nc1ncc(-c2nc(N3CCOCC3)nc(N3CCOCC3)n2)c(C(F)F)n1  remaining binding (binding, competition with immobilised ligand; 10 µM): 100%
COc1ncccc1-c1cnn2ccc(N3CCN(C(=O)OC(C)C)CC3)nc12  remaining binding (binding, competition with immobilised ligand; 1 µM): 100%
Cn1cc(-c2cccc(N3CCc4c(sc5c4CC(C)(C)C5)C3=O)c2CO)cc(Nc2ccncn2)c1=O  inhibition (enzyme activity, inhibitor; 1 µM): 11%
CC(C)(C)c1cc(C=C(C#N)C#N)cc(Br)c1O  remaining activity (enzyme activity, inhibitor; 0.5 µM): 102%
Cn1cncc1[C@](O)(COc1ccc(C#N)cc1-c1ccc(OC(F)(F)F)cc1)c1ccc(C#N)cc1  remaining binding (cell-free assay, competition with immobilised ligand; 1 µM): 100%
